Calls of active or inactive are those of the source. The calls are words filed in the database; no cut-off is given here.
How the values were obtained:
Rattus norvegicus [1] = assay: Antiinflammatory activity in Wistar rat assessed as inhibition of cotton pellet-induced granuloma formation at 50 mg/kg, po after 5 days relative to control; format: functional; conditions: for inhibition in vivo at 50 mg/kg: 120 h
Summary of the method: (§1)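 Preweighed sterile cotton wool pellets were implanted subcutaneously in rats, one on each side of a ventral midline incision. Compounds were suspended in 0.7% methylcellulose and given orally once daily on days 0–5, starting 2–3 h before implantation; controls received vehicle (10 mL/kg). On day 6 the pellets were removed and dried at 80 °C to constant weight. Mean granuloma per rat was compared with controls by Student's t test.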

Rattus norvegicus [2] = assay: Antiinflammatory activity in rat assessed as inhibition of carrageenan-induced paw edema at 100 mg/kg, po relative to control; format: functional
Summary of the method: (§2)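 Carrageenan paw edema in rats, compounds given orally. Edema is expressed as percent inhibition.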

Rattus norvegicus [3] = assay: Antiinflammatory activity in rat assessed as inhibition of carrageenan-induced paw edema at 300 mg/kg, po relative to control; format: functional; summary of the method: as §2
Rattus norvegicus [4] = assay: Antiinflammatory activity in Wistar rat assessed as inhibition of cotton pellet-induced granuloma formation at 3 mg/kg, po after 5 days relative to control; format: functional, organism-based; design: dose 3 mg/kg; summary of the method: as §1
Rattus norvegicus [5] = assay: Antiinflammatory activity in Wistar rat assessed as inhibition of cotton pellet-induced granuloma formation at 100 mg/kg, po after 5 days relative to control; format: functional; conditions: 120 h; summary of the method: as §1
Rattus norvegicus [6] = organism: Rattus norvegicus; assay: animal or person; conditions: po, read-out: INH
Rattus norvegicus [7] = organism: Rattus norvegicus; assay: animal or person; conditions: Wistar, po, 120 h, read-out: INH
Rattus norvegicus [8] = assay: Antiinflammatory activity in Wistar rat assessed as inhibition of cotton pellet-induced granuloma formation at 10 mg/kg, po after 5 days relative to control; format: functional; conditions: 120 h; summary of the method: as §1
Rattus norvegicus [9] = assay: Antiinflammatory activity in rat assessed as inhibition of carrageenan-induced paw edema at 15 mg/kg, po relative to control; format: functional; summary of the method: as §2

Row | Structure (SMILES) | inhibition in vivo at 50 mg/kg (Rattus norvegicus [1]) [%] | further results
1 | CCOc1ccc2cc(CCC(C)=O)ccc2c1 | 12 | –
2 | COc1ccc2cc(C(C)CC(C)=O)ccc2c1 (stereo not drawn) | 24 | inhibition in vivo at 100 mg/kg (Rattus norvegicus [2]): 36%
3 | COc1ccc2cc(CC(=O)O)ccc2c1 | – | inhibition (Rattus norvegicus [1]): Active
4 | COc1ccc2cc(CCC(C)OC(=O)c3cc(OC)c(OC)c(OC)c3)ccc2c1 (stereo not drawn) | 41 | –
5 | COc1ccc(CCC(C)=O)c2ccccc12 | 0 | –
6 | COc1ccc2cc(CCC(C)(C)O)ccc2c1 | 3 | –
7 | CC(=O)CCc1ccc2cc(C)ccc2c1 | 34 | –
8 | COc1ccc2cc(/C=C/C(C)=O)ccc2c1 | 18 | inhibition in vivo at 100 mg/kg (Rattus norvegicus [2]): 50%
9 | COc1ccc2cc(CCC(C)O)ccc2c1 (stereo not drawn) | 32 | –
10 | CC(=O)Oc1ccccc1C(=O)O [ASPIRIN] | – | inhibition in vivo at 300 mg/kg (Rattus norvegicus [3]): 31%; inhibition (Rattus norvegicus [4]): inactive; inhibition in vivo at 100 mg/kg (Rattus norvegicus [5]): 5%
11 | COc1ccc2cc(CCC(C)OC(C)=O)ccc2c1 (stereo not drawn) | 38 | –
12 | Cc1ccc2cc(CCC(C)O)ccc2c1 (stereo not drawn) | 35 | –
13 | CCC(=O)CCc1ccc2cc(OC)ccc2c1 | 7 | –
14 | CC(=O)CCc1ccc2ccccc2c1 | 20 | –
15 | CNC(=O)Oc1ccc2cc(CCC(C)=O)ccc2c1 | 21 | inhibition (Rattus norvegicus [4]): inactive
16 | CC(=O)CCc1ccc2cc(OC(C)=O)ccc2c1 | 2 | –
17 | COc1ccc2cc(CC(C)C(C)=O)ccc2c1 (stereo not drawn) | 7 | –
18 | COc1ccc2ccccc2c1CCC(C)=O | 10 | –
19 | CC(=O)CC(C)c1ccc2cc(C)ccc2c1 (stereo not drawn) | 11 | –
20 | COc1ccc2cc([C@H](C)C(=O)O)ccc2c1 [NAPROXEN] | – | inhibition in vivo at 6 mg/kg (Rattus norvegicus [6]): 30%; inhibition (Rattus norvegicus [4]): inactive; inhibition in vivo at 30 mg/kg (Rattus norvegicus [7]): 46%
21 | CC(=O)/C=C/c1ccc2cc(C)ccc2c1 | 29 | –
22 | C[C@]12CCC(=O)C=C1CC[C@@H]1[C@@H]2[C@@H](O)C[C@@]2(C)[C@H]1CC[C@]2(O)C(=O)CO [HYDROCORTISONE] | – | inhibition (Rattus norvegicus [4]): inactive; inhibition in vivo at 10 mg/kg (Rattus norvegicus [8]): 30%
23 | COc1ccc2cc(CC/C(C)=N\O)ccc2c1 | 15 | –
24 | COc1ccc2cc(CCC(C)OC(=O)CC(C)(C)CC(=O)O)ccc2c1 (stereo not drawn) | 26 | –
25 | CCC(CC(C)=O)c1ccc2cc(OC)ccc2c1 (stereo not drawn) | 20 | –
26 | COc1ccc2cc(CCC3(C)OCCO3)ccc2c1 | 22 | –
27 | CC(=O)CCc1ccc2cc(Cl)ccc2c1 | 53 | –
28 | COc1ccc2cc(CCC(C)=O)ccc2c1 [NABUMETONE] | 39 | inhibition in vivo at 15 mg/kg (Rattus norvegicus [9]): 37%
29 | CC(=O)CCc1ccc2cc(O)ccc2c1 | 5 | –
